Measurements: ChEMBL document CHEMBL2311500, “Identification and characterization of small molecules as potent and specific EPAC2 antagonists” (J Med Chem, 2013)
The source made the active and inactive calls. The rule behind the calls is not given here.

What was measured:
[1] = target: T1, Rap guanine nucleotide exchange factor 4 (Homo sapiens, UniProt Q8WZA2); assay: Antagonist activity at recombinant EPAC2 (unknown origin) assessed 8-NBD-cAMP substrate fluorescence intensity by substrate competing assay
Target sequence in this assay (Q8WZA2 whole entry): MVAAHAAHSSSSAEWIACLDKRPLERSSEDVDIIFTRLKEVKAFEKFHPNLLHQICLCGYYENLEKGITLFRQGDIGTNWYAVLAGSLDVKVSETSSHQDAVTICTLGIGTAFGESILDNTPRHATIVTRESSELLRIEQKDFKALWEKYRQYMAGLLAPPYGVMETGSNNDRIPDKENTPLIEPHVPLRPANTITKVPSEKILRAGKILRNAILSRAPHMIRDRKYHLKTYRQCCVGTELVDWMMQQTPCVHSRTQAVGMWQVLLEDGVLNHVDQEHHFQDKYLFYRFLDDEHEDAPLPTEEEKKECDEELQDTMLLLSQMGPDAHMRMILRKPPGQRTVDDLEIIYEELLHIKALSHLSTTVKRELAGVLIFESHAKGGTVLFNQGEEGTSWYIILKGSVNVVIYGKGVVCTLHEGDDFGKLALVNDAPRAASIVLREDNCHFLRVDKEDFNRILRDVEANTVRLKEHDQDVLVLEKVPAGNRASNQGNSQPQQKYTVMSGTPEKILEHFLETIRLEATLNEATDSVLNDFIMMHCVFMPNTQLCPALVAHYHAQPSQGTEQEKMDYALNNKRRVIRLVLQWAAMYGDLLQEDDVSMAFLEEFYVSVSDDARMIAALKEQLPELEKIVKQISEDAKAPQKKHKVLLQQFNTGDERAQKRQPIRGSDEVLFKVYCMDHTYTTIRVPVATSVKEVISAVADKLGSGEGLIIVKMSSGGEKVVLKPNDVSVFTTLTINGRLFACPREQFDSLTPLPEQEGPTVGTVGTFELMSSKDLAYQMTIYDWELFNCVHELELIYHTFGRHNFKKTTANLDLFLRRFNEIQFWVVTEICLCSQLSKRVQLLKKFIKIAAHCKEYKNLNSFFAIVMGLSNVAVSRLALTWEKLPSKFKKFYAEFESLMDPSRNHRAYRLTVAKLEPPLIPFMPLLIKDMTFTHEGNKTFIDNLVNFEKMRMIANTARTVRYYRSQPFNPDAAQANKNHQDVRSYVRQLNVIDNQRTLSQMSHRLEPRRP

[2] = target: T2, Rap guanine nucleotide exchange factor 3 (Homo sapiens) (UniProt O95398); assay: Inhibition of recombinant EPAC1 (unknown origin) assessed as inhibition of cAMP-mediated RAP1-GDP exchange activity at 25 uM by spectrofluorometric analysis
T2 sequence (whole entry): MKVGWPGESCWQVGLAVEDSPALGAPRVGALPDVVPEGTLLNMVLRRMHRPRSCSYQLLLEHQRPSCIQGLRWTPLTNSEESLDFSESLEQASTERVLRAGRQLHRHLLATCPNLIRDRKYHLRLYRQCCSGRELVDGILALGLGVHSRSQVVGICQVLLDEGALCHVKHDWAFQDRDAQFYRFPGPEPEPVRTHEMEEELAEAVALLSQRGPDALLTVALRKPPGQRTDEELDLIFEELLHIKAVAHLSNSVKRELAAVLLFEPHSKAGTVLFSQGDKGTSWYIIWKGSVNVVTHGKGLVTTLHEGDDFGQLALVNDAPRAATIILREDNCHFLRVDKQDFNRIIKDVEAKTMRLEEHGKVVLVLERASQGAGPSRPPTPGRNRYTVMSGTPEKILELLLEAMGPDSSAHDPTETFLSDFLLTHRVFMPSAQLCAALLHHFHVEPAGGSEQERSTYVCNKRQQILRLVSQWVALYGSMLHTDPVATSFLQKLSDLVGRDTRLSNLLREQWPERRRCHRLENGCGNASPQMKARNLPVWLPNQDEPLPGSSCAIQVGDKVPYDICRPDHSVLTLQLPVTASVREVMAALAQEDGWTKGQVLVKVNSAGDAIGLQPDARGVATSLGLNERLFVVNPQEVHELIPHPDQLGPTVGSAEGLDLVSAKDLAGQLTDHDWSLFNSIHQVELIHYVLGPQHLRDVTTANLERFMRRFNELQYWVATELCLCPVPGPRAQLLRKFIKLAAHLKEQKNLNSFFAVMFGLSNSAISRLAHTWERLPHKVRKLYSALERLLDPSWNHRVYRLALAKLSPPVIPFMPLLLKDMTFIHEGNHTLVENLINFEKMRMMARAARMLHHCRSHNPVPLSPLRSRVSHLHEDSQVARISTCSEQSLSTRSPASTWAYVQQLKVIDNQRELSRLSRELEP
Outline: (§1)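 Purified recombinant full-length EPAC1 or EPAC2 with 0.2 µM Mant-GDP-loaded Rap1B(1-167) in 50 mM Tris pH 7.5, 50 mM NaCl, 5 mM MgCl2, 1 mM DTT and 20 µM unlabeled GDP. […] Fluorescence decay (ex 366/em 450 nm) was recorded every 60 s over 6000 s.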

[3] = target: T1, Rap guanine nucleotide exchange factor 4; settings: HEK293, 10 uM
Target sequence in this assay (Q8WZA2 whole entry, looked up): as the sequence (Q8WZA2 whole entry) above

[4] = target: T1, Rap guanine nucleotide exchange factor 4; assay: Inhibition of recombinant EPAC2 (unknown origin) assessed as inhibition of cAMP-mediated guanine nucleotide exchange factor activity at 25 uM by spectrofluorometric analysis; outline: as §1
Target sequence in this assay (Q8WZA2 whole entry, looked up): as the sequence (Q8WZA2 whole entry) above

[5] = target: T2, Rap guanine nucleotide exchange factor 3 (Homo sapiens); assay: Inhibition FL-tagged full length human EPAC1 expressed in HEK293 cells assessed as inhibition of 007-AM-induced activation at 10 uM by FRET assay; assay type: cell-based
HEK293 = assay: Inhibition of N-terminal CFP/C-terminal YFP tagged PKA (unknown origin) expressed in HEK293 cells assessed as inhibition of 8-Br-cAMP-AM-induced activation at 10 uM by FRET assay; assay type: cell-based; settings: Homo sapiens
Homo sapiens [6] = species on record: Homo sapiens; assay: Inhibition of PKA2 (unknown origin) assessed as inhibition of cAMP-induced activation at 25 uM by spectrophotometric analysis
Outline: (§2)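 Coupled pyruvate kinase/lactate dehydrogenase assay following NADH oxidation at 340 nm, at room temperature. The reaction was started with Kemptide (0.26 mM final). H89 (25 µM) served as the inhibition control.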

Homo sapiens [7] = species on record: Homo sapiens; assay: Inhibition of PKA1 (unknown origin) assessed as inhibition of cAMP-induced activation at 25 uM by spectrophotometric analysis; outline: as §2

SMILES	IC50 [1] [µM]	further results
Cc1cc(C)c(S(=O)(=O)c2ccc(C3CCCCC3)cc2)c(C)c1	> 300	
CCCCCc1ccc(S(=O)(=O)c2c(C)cc(C)cc2C)cc1	> 300	
Cc1cc(C)c(S(=O)(=O)c2ccc(-c3ccc(F)nc3)cc2)c(C)c1	> 300	
Cc1cc(C)c(S(=O)(=O)n2ccc3cccnc32)c(C)c1	2.4	
Cc1cc(C)c(S(=O)(=O)n2cc(C)cc2C)c(C)c1		inhibition [2]: inactive; inhibition [3]: Active; inhibition [4]: Active; inhibition [5]: inactive; inhibition (HEK293): inactive; inhibition (Homo sapiens [6]): inactive; inhibition (Homo sapiens [7]): inactive
Cc1cc(C)c(S(=O)(=O)c2cc(C)c(C)cc2C)c(C)c1	0.7	
Cc1cc(C)c(S(=O)(=O)c2ccc(OC3CCN(C(=O)OC(C)(C)C)CC3)cc2)c(C)c1	> 300	
Cc1cc(C)c(Nc2cc(Cl)cc(Cl)c2)c(C)c1	0.9	
CCc1cccn1S(=O)(=O)c1ccc(OC)cc1	8	
CCc1cccn1S(=O)(=O)c1ccc(C)cc1C	1.3	
CCc1cccn1S(=O)(=O)c1ccc(C(F)(F)F)cc1	> 300	
Cc1cc(C)c(Nc2nc(C)c(C)s2)c(C)c1	> 300	
COc1ccc(S(=O)(=O)c2c(C)cc(C)cc2C)cc1	1.9	
CCc1cccn1S(=O)(=O)c1cc(C)cc(C)c1	4.7	
Cc1cc(C)c(Nc2cc(Cl)ccc2Cl)c(C)c1	0.4	inhibition [2]: inactive; inhibition [4]: Active; inhibition (Homo sapiens [6]): inactive; inhibition (Homo sapiens [7]): inactive
O=S(=O)(NCCNC/C=C/c1ccc(Br)cc1)c1cccc2cnccc12		inhibition (Homo sapiens [6]): Active; inhibition (Homo sapiens [7]): Active

SMILES	IC50 [1] [µM]	further results
Cc1cc(C)c(S(=O)(=O)c2ccc(OC3CCCCC3)cc2)c(C)c1	> 300	
Cc1cc(C)c(S(=O)(=O)n2ccc3cc(C(=O)O)ccc32)c(C)c1	10.8	
Cc1ccc(Nc2c(C)cc(C)cc2C)cc1	3.8	
CCc1cccn1S(=O)(=O)c1ccc(C)cc1	4	
Nc1ccc(Nc2ccc(N)cc2S(=O)(=O)O)cc1	18	
Cc1cc(C)c(S(=O)(=O)c2ccc(I)cc2)c(C)c1	4	
COC(=O)c1ccc2c(ccn2S(=O)(=O)c2c(C)cc(C)cc2C)c1	> 300	
Cc1cc(C)c(S(=O)(=O)n2ccc3cnccc32)c(C)c1	8.9	
Cc1ccc(S(=O)(=O)c2c(C)cc(C)cc2C)cc1		inhibition [2]: inactive; inhibition [4]: Active; inhibition (Homo sapiens [6]): inactive; inhibition (Homo sapiens [7]): inactive
Cc1cc(C)c(S(=O)(=O)c2ccc(O)cc2)c(C)c1	13.5	
Cc1cc(C)c(S(=O)(=O)n2ccc3ncccc32)c(C)c1	3.8	
Cc1cc(C)c(S(=O)(=O)n2ccc3ccncc32)c(C)c1	12.6	
Cc1cc(C)c(S(=O)(=O)c2ccc(OC3CCNCC3)cc2)c(C)c1	> 300	
CCc1cccn1S(=O)(=O)c1ccccc1C	5.3	
Cc1cc(C)c(S(=O)(=O)c2ccc(OCCN)cc2)c(C)c1	> 300	
Cc1cc(C)c(S(=O)(=O)n2ccc3ccccc32)c(C)c1	1.2	
